Experiments:
Format in all cases: functional
[1] = test system: HL-60; assay: Growth inhibition of human HL60 cells after 48 hrs; settings: HL-60, 48 h; for TGI: read-out: pTGI (converted)
Summary of the method: (§1)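 NCI ~60-line screen. Cells were grown in RPMI 1640 with 5% FBS and 2 mM L-glutamine and plated at 5000–40000 cells/well. After a 24 h preincubation, five drug concentrations from DMSO stocks were added for 48 h at 37 °C. Cells were TCA-fixed, stained with SRB and read at 515 nm. GI50 was taken from time-zero and control absorbances and reported as pGI50.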

[2] = test system: T47D; assay: Growth inhibition of human T47D cells after 48 hrs; settings: for TGI: read-out: pTGI (converted)
Summary of the method: (§2)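 NCI 60-line screen: cells in RPMI 1640 with 5% FBS and 2 mM L-glutamine, plated at 5000–40000 cells/well, grown 24 h (37 °C, 5% CO₂), then exposed to five 10-fold or ½-log dilutions (DMSO stock) for 48 h. Fixed with TCA (final 10% for adherent cells, 16% for suspension cells), then SRB stained with absorbance at 515 nm. GI50 from percentage growth relative to time-zero and control wells.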

[3] = test system: RPMI-8226; assay: Growth inhibition of human RPMI8226 cells after 48 hrs; settings: RPMI-8226, 48 h; for TGI: read-out: pTGI (converted); summary of the method: as §1
[4] = test system: A549; assay: Growth inhibition of human A549 cells after 48 hrs; settings: A549, 48 h; for TGI: read-out: pTGI (converted); summary of the method: as §1
[5] = test system: HOP-62; assay: Growth inhibition of human HOP62 cells after 48 hrs; settings: HOP-62, 48 h; for TGI: read-out: pTGI (converted); summary of the method: as §1
[6] = test system: HOP-92; assay: Growth inhibition of human HOP92 cells after 48 hrs; settings: HOP-92, 48 h; for TGI: read-out: pTGI (converted); summary of the method: as §1
[7] = test system: NCI-H226; assay: Growth inhibition of human NCI-H226 cells after 48 hrs; settings: NCI-H226, 48 h; for TGI: read-out: pTGI; summary of the method: as §1
[8] = test system: NCI-H23; assay: Growth inhibition of human NCI-H23 cells after 48 hrs; settings: for CC50: read-out: Log LC50 (the source's name) (converted); for TGI: read-out: pTGI (converted); summary of the method: as §1
[9] = test system: NCI-H322M; assay: Growth inhibition of human NCI-H322M cells after 48 hrs; settings: for TGI: read-out: pTGI (converted); summary of the method: as §1
[10] = test system: HCT-116; assay: Growth inhibition of human HCT116 cells after 48 hrs; settings: HCT-116, 48 h; for TGI: read-out: pTGI (converted); summary of the method: as §1
[11] = test system: HCT-15; assay: Growth inhibition of human HCT15 cells after 48 hrs; settings: HCT-15, 48 h; for TGI: read-out: pTGI; summary of the method: as §1
[12] = test system: SF-268; assay: Growth inhibition of human SF268 cells after 48 hrs; settings: SF-268, 48 h; for TGI: read-out: pTGI (converted); summary of the method: as §1
[13] = test system: SF-539; assay: Growth inhibition of human SF539 cells after 48 hrs; settings: SF-539, 48 h; for TGI: read-out: pTGI (converted); summary of the method: as §1
[14] = test system: LOX IMVI; assay: Growth inhibition of human LOXIMVI cells after 48 hrs; settings: for TGI: read-out: pTGI (converted); summary of the method: as §1
[15] = test system: Malme-3M; assay: Growth inhibition of human MALME3M cells after 48 hrs; settings: for TGI: read-out: pTGI (converted); summary of the method: as §1
[16] = test system: M14; assay: Growth inhibition of human M14 cells after 48 hrs; settings: M14, 48 h; for TGI: read-out: pTGI (converted); summary of the method: as §1
[17] = test system: UACC-257; assay: Growth inhibition of human UACC257 cells after 48 hrs; settings: UACC-257, 48 h; for TGI: read-out: pTGI (converted); summary of the method: as §2
[18] = test system: OVCAR-8; assay: Growth inhibition of human OVCAR8 cells after 48 hrs; settings: OVCAR-8, 48 h; for TGI: read-out: pTGI (converted); summary of the method: as §1
[19] = test system: 786-0; assay: Growth inhibition of human 786-0 cells after 48 hrs; settings: 786-0, 48 h; for TGI: read-out: pTGI (converted); summary of the method: as §1
[20] = test system: CAKI-1; assay: Growth inhibition of human CAKI1 cells after 48 hrs; settings: CAKI-1, 48 h; for TGI: read-out: pTGI (converted); summary of the method: as §1
[21] = test system: UO-31; assay: Growth inhibition of human UO31 cells after 48 hrs; settings: UO-31, 48 h; for TGI: read-out: pTGI (converted); summary of the method: as §2
[22] = test system: MCF7; assay: Growth inhibition of human MCF7 cells after 48 hrs; settings: MCF7, 48 h; for TGI: read-out: pTGI (converted); summary of the method: as §1
[23] = test system: MDA-MB-435; assay: Growth inhibition of human MDA-MB435 cells after 48 hrs; settings: MDA-MB-435, 48 h; summary of the method: as §1
[24] = test system: SR; assay: Growth inhibition of human SR cells after 48 hrs; summary of the method: as §2
[25] = read-out: Log LC50 (the source's name) (converted)

CCCCN(CCCC)CCCn1c(=O)c2c3ccccc3n(C)c2n2nnc(-c3ccccc3)c12
GI50 [1]: 2.57 µM | TGI [1]: 41.7 µM | GI50 [2]: 55 µM | TGI [2]: > 100 µM | GI50 [3]: 6.03 µM | TGI [3]: 49 µM | GI50 [4]: 43.7 µM | TGI [4]: > 100 µM | GI50 [5]: 30.9 µM | TGI [5]: > 100 µM | GI50 [6]: 18.6 µM | TGI [6]: 44.7 µM | GI50 [7]: 57.5 µM | TGI [7]: > 100 µM | CC50 ([8]; Homo sapiens, NCI-H23, 48 h): 12.9 µM | TGI ([8]; Homo sapiens, NCI-H23, 48 h): 63.1 µM | GI50 [9]: 28.8 µM | TGI [9]: > 100 µM | GI50 [10]: 18.6 µM | TGI [10]: > 100 µM | GI50 [11]: 20.9 µM | TGI [11]: > 100 µM | GI50 [12]: > 100 µM | TGI [12]: > 100 µM | GI50 [13]: 66.1 µM | TGI [13]: > 100 µM | GI50 [14]: 28.2 µM | TGI [14]: > 100 µM | GI50 [15]: 28.2 µM | TGI [15]: 89.1 µM | GI50 [16]: 21.4 µM | TGI [16]: > 100 µM | GI50 [17]: 28.8 µM | TGI [17]: 83.2 µM | GI50 [18]: 39.8 µM | TGI [18]: > 100 µM | GI50 [19]: 38.9 µM | TGI [19]: > 100 µM | GI50 [20]: 50.1 µM | TGI [20]: > 100 µM | GI50 [21]: 6.03 µM | TGI [21]: 46.8 µM | GI50 [22]: 37.2 µM | TGI [22]: > 100 µM

Cn1c2ccccc2c2c(=O)n(CCCC(=O)NCCc3c[nH]cn3)c3c(-c4ccccc4)nnn3c21
GI50 [1]: 11.7 µM | LC50 [1]: > 50.1 µM | TGI [1]: 28.2 µM | GI50 [23]: 10.2 µM | LC50 [23]: 39.8 µM | TGI ([23]; read-out: pTGI (converted)): 20 µM | GI50 [2]: 10.5 µM | CC50 [2, 25]: > 50.1 µM | TGI [2]: 25.1 µM | GI50 [3]: 10.5 µM | LC50 [3]: > 50.1 µM | TGI [3]: 28.8 µM | GI50 [24]: 4.07 µM | LC50 [24]: > 50.1 µM | TGI ([24]; read-out: pTGI (converted)): > 50.1 µM | GI50 [4]: 12.9 µM | CC50 [4, 25]: 45.7 µM | TGI [4]: 24 µM | GI50 [5]: 7.59 µM | LC50 [5]: 37.2 µM | TGI [5]: 17 µM | GI50 [6]: 1.35 µM | LC50 [6]: 44.7 µM | TGI [6]: 5.5 µM | GI50 [7]: > 50.1 µM | CC50 [7, 25]: > 50.1 µM | TGI [7]: > 50.1 µM | TGI ([8]; Homo sapiens, NCI-H23, 48 h): 46.8 µM | CC50 [8]: 13.2 µM | GI50 [9]: 11 µM | LC50 [9]: > 50.1 µM | TGI [9]: 29.5 µM | GI50 [10]: 5.89 µM | LC50 [10]: 32.4 µM | TGI [10]: 13.8 µM | GI50 [11]: 14.5 µM | LC50 [11]: > 50.1 µM | TGI [11]: 43.7 µM | GI50 [12]: 11.7 µM | CC50 [12, 25]: > 50.1 µM | TGI [12]: 31.6 µM | GI50 [13]: 9.33 µM | LC50 (concentration killing 50% of cells) [13]: 31.6 µM | TGI [13]: 17.4 µM | GI50 [14]: 11.2 µM | LC50 (lethal concentration, 50% cell kill) [14]: 46.8 µM | TGI [14]: 22.9 µM | GI50 [15]: 7.59 µM | LC50 [15]: 37.2 µM | TGI [15]: 16.6 µM | GI50 [16]: 12 µM | LC50 [16]: 49 µM | TGI [16]: 24.5 µM | GI50 [17]: 12 µM | LC50 [17]: 38.9 µM | TGI [17]: 21.4 µM | GI50 [18]: 10 µM | LC50 [18]: 42.7 µM | TGI [18]: 20.9 µM | GI50 [19]: 2.19 µM | LC50 [19]: 26.9 µM | TGI [19]: 8.13 µM | GI50 [20]: 12 µM | LC50 (concentration killing 50% of cells) [20]: > 50.1 µM | TGI [20]: 33.1 µM | GI50 [21]: 7.41 µM | LC50 [21]: 29.5 µM | TGI [21]: 14.8 µM | GI50 [22]: 12.9 µM | LC50 [22]: > 50.1 µM | TGI [22]: 30.2 µM

From ChEMBL document CHEMBL1142436, “Design and synthesis of 4-substituted indolo[3,2-e][1,2,3]triazolo[1,5-a]pyrimidine derivatives with antitumor activity” (2008)
